According to PubChem BioAssay:
Active and inactive are the calls of the source. Cut-off read from the data, not from the text of the source, unless noted: active = inhibition above about 30%; inactive = the rest.

How the values were obtained:
[1] = Her2 expression decrease, cell viability multiplex – SKBR3 breast tumor cells, AlphaScreen, ATP viability, primary screen (AID 461;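 active = Her2 level under about 52% in both replicate screens, with viability over 70% of control, limit read from the data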;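 for Her2 level: lower value means less Her2 protein in the cells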;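 for viability: percent of carrier control wells set as 100% viability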); conditions: SKBR3 Her2 protein level, 18-24 h, measured here: SKBR3 viability, ATP luminescence, at 10 µM
[2] = molecular target: Receptor tyrosine-protein kinase erbB-2 (Homo sapiens) (UniProt P04626); assay: as above; conditions: 18-24 h, at 10 µM, stronger effect = lower value
[3] = reduced viability of SK-BR-3 breast cancer cells – cell-based, 24 h, human, pilot screen (AID 572;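 active = viability at or below 10% of carrier control in both of two separate runs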;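 note: compound exposure lasted between 18 and 24 h rather than exactly 24 h; 100% = carrier-treated control wells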); conditions: SK-BR-3 viability, CellTiter-Glo luminescence, at 10 µM, stronger effect = lower value
[4] = HUVEC growth inhibition – cell-based, human, primary screen (AID 575;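 active = viability at or below 30% in both replicate assays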;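 note: 100% = median of untreated cell wells with 0.1% DMSO on each plate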); conditions: HUVEC proliferation, CellTiter-Glo luminescence, 72 h; at 10 µM; stronger effect = lower value
In short: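 Test system: HUVEC primary cells. Quantity: 1250 endothelial cells in each well. Dosing: single-point 10 µM, DMSO 0.1% final. Incubation: 72 h treatment at 37 °C. Measured by: CTG luminescence. Control set: DMSO cell controls and MePR drug controls. Plate: collagen-coated 384-well format.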

[5] = H69AR cell proliferation blockers – human, duplicate replicates, primary screen (AID 580;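 active = viability at or under a set limit in both replicates, limit being median viability minus 3 SD, cut at about 48% in these data, passing the limit was not always enough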;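 note: 100% = mean luminescence of untreated wells and 0% = no signal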); conditions: H69AR lung tumor cells viability, ATP luminescence, 72 h; at 10 µM; stronger effect = lower value
[6] = MRP1 drug-resistance reversers in H69AR cells – cell-based, doxorubicin co-treatment, pilot screen (AID 601;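 active = viability loss from added drug above about 55%, and viability with drug at most 40%, in both replicates, limit read from the data, passing the limit was not always enough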); conditions: CellTiter-Glo, 72 h, at 10 µM; for differential viability (reversal): stronger effect = higher value
[7] = yeast transport mutant growth inhibition pilot in 384-well plates, post-Golgi transport modulator project (AID 636; in the data active = inhibition above about 31%); conditions: absorbance 615 nm, about 18 h, stronger effect = higher value
[8] = growth suppression of yeast trafficking mutant, preliminary HTS, modulators of trafficking downstream of Golgi apparatus project, 1536-format plate, OD 615 nm (AID 637); conditions: yeast transport mutant growth, absorbance 615 nm, 18 h; stronger effect = higher value
[9] = H69AR cells + 2 uM doxorubicin, measured here: viability with 2 uM doxorubicin, stronger effect = lower value
[10] = H69AR cells, compound alone cytotoxicity

Sequence of Receptor tyrosine-protein kinase erbB-2 (Homo sapiens) (P04626 whole entry, looked up): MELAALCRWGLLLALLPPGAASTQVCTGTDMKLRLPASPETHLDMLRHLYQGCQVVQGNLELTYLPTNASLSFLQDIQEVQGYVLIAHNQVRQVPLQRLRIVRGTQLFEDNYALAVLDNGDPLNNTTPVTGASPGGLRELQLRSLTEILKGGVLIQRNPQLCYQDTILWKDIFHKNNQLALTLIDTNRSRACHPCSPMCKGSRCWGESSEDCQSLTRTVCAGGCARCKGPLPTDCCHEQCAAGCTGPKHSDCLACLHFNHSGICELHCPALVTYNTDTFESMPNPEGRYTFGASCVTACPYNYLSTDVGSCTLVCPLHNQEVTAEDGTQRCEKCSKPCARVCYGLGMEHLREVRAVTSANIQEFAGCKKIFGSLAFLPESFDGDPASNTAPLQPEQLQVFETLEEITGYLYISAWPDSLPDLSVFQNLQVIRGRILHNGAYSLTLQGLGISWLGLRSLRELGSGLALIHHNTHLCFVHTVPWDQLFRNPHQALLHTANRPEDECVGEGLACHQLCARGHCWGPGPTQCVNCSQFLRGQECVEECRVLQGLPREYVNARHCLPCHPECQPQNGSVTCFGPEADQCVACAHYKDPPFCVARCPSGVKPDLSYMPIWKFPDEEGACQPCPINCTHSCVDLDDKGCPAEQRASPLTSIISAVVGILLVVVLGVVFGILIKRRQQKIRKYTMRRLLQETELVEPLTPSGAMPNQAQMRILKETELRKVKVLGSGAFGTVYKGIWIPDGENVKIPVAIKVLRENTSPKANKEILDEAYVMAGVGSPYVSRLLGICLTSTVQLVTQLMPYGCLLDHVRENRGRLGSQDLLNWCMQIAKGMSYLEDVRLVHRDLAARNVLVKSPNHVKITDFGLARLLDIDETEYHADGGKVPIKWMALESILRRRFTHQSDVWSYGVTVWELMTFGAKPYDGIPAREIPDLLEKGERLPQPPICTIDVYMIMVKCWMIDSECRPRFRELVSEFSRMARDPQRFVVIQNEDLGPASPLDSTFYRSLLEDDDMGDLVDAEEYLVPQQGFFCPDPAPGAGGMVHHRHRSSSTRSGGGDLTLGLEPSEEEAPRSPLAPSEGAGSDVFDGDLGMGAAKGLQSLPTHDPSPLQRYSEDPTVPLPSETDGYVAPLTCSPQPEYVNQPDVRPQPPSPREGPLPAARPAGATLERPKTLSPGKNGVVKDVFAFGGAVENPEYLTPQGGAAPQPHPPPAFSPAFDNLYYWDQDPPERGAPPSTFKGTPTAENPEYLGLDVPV

| SMILES | viability [1] [%] | Her2 level [2] | viability [3] | viability [4] | viability [5] | differential viability (reversal) ([6]; H69AR cells + 2 uM doxorubicin) | viability [6, 9] [%] | viability [6, 10] [%] | inhibition [7] | inhibition [8] |
| --- | --- | --- | --- | --- | --- | --- | --- | --- | --- | --- |
| COc1cccc(NC(=O)N[C@@H](Cc2ccccc2)C(=O)O)c1 | 94 | 91.5% (inactive) | 94% (inactive) | 93.8% (inactive) | 114% (inactive) | 19.6% (inactive) | 94.5 | 114 | -4.46% (inactive) | 2.06% (inactive) |
| CCOc1ccc(CN2C(=O)c3ccccc3C2C(=O)NCc2cccnc2)cc1 (stereo not given) | 96 | 96.5% (inactive) | 96% (inactive) | 86.6% (inactive) | 98.8% (inactive) | 1.78% (inactive) | 97 | 98.8 | -0.91% (inactive) | -3.02% (inactive) |
| CN1CCCN(C(=O)c2cc(=O)[nH]c3ccccc23)c2nc3ccccc3nc21 | 114 | 90% (inactive) | 114% (inactive) | 84.2% (inactive) | 79.9% (inactive) | 0.575% (inactive) | 79.3 | 79.9 | -4.93% (inactive) | -2.79% (inactive) |
| Cc1ccc2c(c1)NC(=O)C(CC(=O)NCCN(CC(C)C)CC(C)C)O2 (stereo not given) | 88 | 93% (inactive) | 88% (inactive) | 87.3% (inactive) | 91.6% (inactive) | 5.71% (inactive) | 85.8 | 91.6 | 2.13% (inactive) | -3.28% (inactive) |
| Nc1nnc(SCC(=O)N2CCc3ccccc32)n1-c1ccccc1 | 102 | 80% (inactive) | 102% (inactive) | 82% (inactive) | 101% (inactive) | 6.62% (inactive) | 94.5 | 101 | -4.8% (inactive) | 0.32% (inactive) |
| CC1CC(C)CN(CCCNC(=O)COc2cc(=O)n(C)c3ccccc23)C1 (stereo not given) | 90 | 88% (inactive) | 90% (inactive) | 85.3% (inactive) | 90.7% (inactive) | 16.5% (inactive) | 74.2 | 90.7 | -3.73% (inactive) | -4.59% (inactive) |
| CC(=O)NC(Cc1cc(C)ccc1C)C(=O)N1CCN(C(=O)Nc2ccc(C(C)=O)cc2)CC1 (stereo not given) | 102 | 101% (inactive) | 102% (inactive) | 109% (inactive) | 88.7% (inactive) | -5.32% (inactive) | 94 | 88.7 | -4.62% (inactive) | -11.3% (inactive) |
| COC(=O)C(NC(C)=O)(Nc1nc2ccc(S(C)(=O)=O)cc2s1)C(F)(F)F (stereo not given) | 96.5 | 87.5% (inactive) | 96.5% (inactive) | 93.8% (inactive) | 102% (inactive) | 1.18% (inactive) | 101 | 102 | -2.11% (inactive) | -1.27% (inactive) |
| O=C(C1CCCN(S(=O)(=O)c2cccs2)C1)N1CCc2ccccc2C1 (stereo not given) | 83 | 75.5% (inactive) | 83% (inactive) | 83.4% (inactive) | 85.3% (inactive) | -6.37% (inactive) | 91.7 | 85.3 | -4% (inactive) | 3.28% (inactive) |
| O=C(O)CC1=C(O)C(=O)N(c2ccccc2)C1c1ccccc1 (stereo not given) | 102 | 107% (inactive) | 102% (inactive) | 96.9% (inactive) | 102% (inactive) | 7.7% (inactive) | 94.1 | 102 | -1.49% (inactive) | -0.49% (inactive) |
| Cc1ccc(-c2nnn(CC(=O)N(Cc3cccs3)C(C(=O)NC(C)(C)C)c3ccc(C)o3)n2)o1 (stereo not given) | 86.5 | 96.5% (inactive) | 86.5% (inactive) | 93.4% (inactive) | 79% (inactive) | 3.37% (inactive) | 75.7 | 79 | -0.77% (inactive) | -5.67% (inactive) |
| O=C(NCc1ccc2c(c1)OCO2)C1CCCN(S(=O)(=O)c2cccnc2)C1 (stereo not given) | 95.5 | 102% (inactive) | 95.5% (inactive) | 101% (inactive) | 92.4% (inactive) | 7.61% (inactive) | 84.8 | 92.4 | 0.38% (inactive) | -6.5% (inactive) |
| COc1ccc(N2CCN(CCCNC(=O)CC3Oc4ccc(C)cc4NC3=O)CC2)cc1 (stereo not given) | 87.5 | 99% (inactive) | 87.5% (inactive) | 88.9% (inactive) | 89.6% (inactive) | 0.915% (inactive) | 88.7 | 89.6 | -2.27% (inactive) | -2.62% (inactive) |
| Cc1cc(Nc2ccc(N3CCC(C)CC3)cc2)n2ncnc2n1 | 100 | 110% (inactive) | 100% (inactive) | 101% (inactive) | 77.6% (inactive) | -1.35% (inactive) | 79 | 77.6 | 5.62% (inactive) | 3.02% (inactive) |
| COC(=O)CC1SC(=O)NC1=O (stereo not given) | 110 | 120% (inactive) | 110% (inactive) | 102% (inactive) | 105% (inactive) | 10.4% (inactive) | 94.6 | 105 | 1.05% (inactive) | -7.21% (inactive) |
| Cc1cc(NC(=O)COC(=O)c2cccc(S(=O)(=O)N3CCOCC3)c2)no1 | 112 | 88% (inactive) | 112% (inactive) | 92.4% (inactive) | 91.1% (inactive) | 6.37% (inactive) | 84.8 | 91.1 | -5% (inactive) | 1.9% (inactive) |

| SMILES | viability [1] [%] | Her2 level [2] | viability [3] | viability [4] | viability [5] | differential viability (reversal) ([6]; H69AR cells + 2 uM doxorubicin) | viability [6, 9] [%] | viability [6, 10] [%] | inhibition [7] | inhibition [8] |
| --- | --- | --- | --- | --- | --- | --- | --- | --- | --- | --- |
| COc1ccccc1CNC(=O)CCNC(=O)Cn1ccc2ccccc2c1=O | 93 | 92% (inactive) | 93% (inactive) | 98.3% (inactive) | 100% (inactive) | 12.8% (inactive) | 87.4 | 100 | -0.13% (inactive) | 4.59% (inactive) |
| C=Cn1c(C(=O)O)cc(CC)c1-c1ccccc1 | 96 | 101% (inactive) | 96% (inactive) | 100% (inactive) | 106% (inactive) | 2.8% (inactive) | 104 | 106 | -4.4% (inactive) | -7.42% (inactive) |
| COc1ccc(C2C(C(=O)c3sc(C)nc3C)=C(O)C(=O)N2CCN2CCOCC2)cc1 (stereo not given) | 99 | 92.5% (inactive) | 99% (inactive) | 111% (inactive) | 102% (inactive) | 5.41% (inactive) | 96.3 | 102 | 0% (inactive) | -4.19% (inactive) |
| CCC(=O)N[C@@H]1CC(C(C)(C)NC(=O)CC)CC=C1C (stereo not given in full) | 105 | 83.5% (inactive) | 105% (inactive) | 93.4% (inactive) | 86.4% (inactive) | -1% (inactive) | 87.4 | 86.4 | -5.33% (inactive) | -0.33% (inactive) |
| Cc1ccc(S(=O)(=O)C2(C(=O)NC3CCCC3)CC2)cc1 | 148 | 87.5% (inactive) | 148% (inactive) | 104% (inactive) | 97.1% (inactive) | 9.32% (inactive) | 87.8 | 97.1 | -2.34% (inactive) | -2.22% (inactive) |
| Cc1ccc(-c2c3c(=O)n(C)c(=O)n(C)c3cn2CCCN2CCOCC2)cc1 | 144 | 102% (inactive) | 144% (inactive) | 103% (inactive) | 77.8% (inactive) | -4.19% (inactive) | 82 | 77.8 | -7.5% (inactive) | -0.95% (inactive) |
| Cc1cc(/C=N/n2cnnc2)c(C)n1-c1ccc(Cl)cc1Cl | 99.5 | 64.5% (inactive) | 99.5% (inactive) | 92.3% (inactive) | 90.6% (inactive) | 10.1% (inactive) | 80.5 | 90.6 | -5.54% (inactive) | -6.17% (inactive) |
| N=c1c(C(=O)NCc2ccc(F)cc2)cc2c(=O)n3ccccc3nc2n1CCCN1CCOCC1 | 95 | 74.5% (inactive) | 95% (inactive) | 82.8% (inactive) | 76.6% (inactive) | -8.96% (inactive) | 85.6 | 76.6 | 0.78% (inactive) | 10.8% (inactive) |
| CC1CCCC(C(=O)OCc2ccccc2)N1 (stereo not given) | 119 | 94% (inactive) | 119% (inactive) | 102% (inactive) | 97.2% (inactive) | 6.15% (inactive) | 91 | 97.2 | -2.63% (inactive) | -1.11% (inactive) |
| CCOc1ccccc1C1NC(=O)NC(C)=C1C(=O)OC1CCCC1C (stereo not given) | 94.5 | 69% (inactive) | 94.5% (inactive) | 82.5% (inactive) | 78.1% (inactive) | 2.33% (inactive) | 75.8 | 78.1 | -1.73% (inactive) | 0.81% (inactive) |
| Cc1nc2ccccc2cc1C(=O)NCc1ccco1 | 130 | 90% (inactive) | 130% (inactive) | 91.3% (inactive) | 93.3% (inactive) | 8.23% (inactive) | 85.1 | 93.3 | -4.93% (inactive) | 7.42% (inactive) |
| CCOc1cc(-c2nc(-c3ccccc3OC)no2)cc(OCC)c1OCC | 90 | 96.5% (inactive) | 90% (inactive) | 97.4% (inactive) | 92.5% (inactive) | -2.62% (inactive) | 95.1 | 92.5 | -2.13% (inactive) | 22% (inactive) |
| COc1ccc2[nH]c(=O)c(CN(CCO)S(=O)(=O)c3ccc4c(c3)OCCO4)cc2c1 | 85 | 97.5% (inactive) | 85% (inactive) | 99.8% (inactive) | 94% (inactive) | 6.97% (inactive) | 87 | 94 | -5.07% (inactive) | -2.3% (inactive) |
| COc1ccc(CNc2ccc(C(=O)O)cc2)cc1 | 102 | 87% (inactive) | 102% (inactive) | 93% (inactive) | 91.7% (inactive) | 4.9% (inactive) | 86.8 | 91.7 | -3.87% (inactive) | 8.55% (inactive) |
| COc1ccccc1NC(=O)NC1(C(=O)N2CCC(O)CC2)CCCCC1 | 103 | 97% (inactive) | 103% (inactive) | 99.2% (inactive) | 114% (inactive) | 4.86% (inactive) | 109 | 114 | -3.9% (inactive) | -4.13% (inactive) |
